Source: ChEMBL document CHEMBL3877264, “Quinolidene-rhodanine conjugates: Facile synthesis and biological evaluation” (Eur J Med Chem, 2017)
≈ marks a conversion by molar mass, not a printed value.

Tests used:
Assay type in all cases: functional
[1] = test system: Escherichia coli; assay: Growth inhibition of Escherichia coli NCIM 2688 at 30 ug/ml measured after 8 hrs relative to control; conditions: NCIM 2688, 8 h, read-out: GI
Procedure, shortened: (§1)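 Bacteria grown in LB at 37 °C and 180 rpm to OD 1. Compounds added to wells, then 0.1% inoculum of 1 OD culture (620 nm). Growth read as OD at 620 nm after 8 h for gram-negative and after 12 h for gram-positive strains.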

[2] = test system: Staphylococcus aureus; assay: Growth inhibition of Staphylococcus aureus NCIM 2010 at 30 ug/ml measured after 12 hrs relative to control; conditions: NCIM 2010, 12 h, read-out: GI; procedure, shortened: as §1
[3] = test system: Pseudomonas fluorescens; assay: Growth inhibition of Pseudomonas fluorescens NCIM 2036 at 10 ug/ml measured after 8 hrs relative to control; conditions: NCIM 2036, 8 h, read-out: GI; procedure, shortened: as §1
[4] = test system: Candida albicans; assay: Antifungal activity against Candida albicans NCIM 3471 by standard agar method
Procedure, shortened: (§2)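 MICs determined by standard agar method; DMSO as solvent control.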

[5] = test system: Pseudomonas fluorescens; assay: Growth inhibition of Pseudomonas fluorescens NCIM 2036 at 30 ug/ml measured after 8 hrs relative to control; conditions: NCIM 2036, 8 h, read-out: GI; procedure, shortened: as §1
[6] = test system: Escherichia coli; assay: Growth inhibition of Escherichia coli NCIM 2688 at 10 ug/ml measured after 8 hrs relative to control; conditions: NCIM 2688, 8 h, read-out: GI; procedure, shortened: as §1
[7] = test system: Mycobacterium tuberculosis; assay: Growth inhibition of Mycobacterium bovis BCG ATCC 35743 at active stage measured after 8 days by nitrate reductase dye based two fold dilution method; conditions: BCG str. ATCC 35743, 192 h
Procedure, shortened: (§3)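 M. bovis BCG was grown in Dubos medium and assayed in Mycobacterium pheli minimal medium (pH 6.6), with compounds from DMSO stocks. Incubation lasted 8 days for active and 12 days for dormant cultures. Viability was read by nitrate reductase at 540 nm against cell-free blanks, with vehicle set as 100% growth. Primary screen was at 30, 10 and 3 µg/ml, in triplicate, mean ± SD. MIC was taken from dose-response curves.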

[8] = test system: Bacillus subtilis; assay: Growth inhibition of Bacillus subtilis NCIM 2079 at 3 ug/ml measured after 12 hrs relative to control; conditions: NCIM 2079, 12 h, read-out: GI; procedure, shortened: as §1
[9] = test system: Staphylococcus aureus; assay: Antibacterial activity against of Staphylococcus aureus NCIM 2010 measured after 12 hrs; conditions: NCIM 2010, 12 h; procedure, shortened: as §1
[10] = test system: Mycobacterium tuberculosis; assay: Growth inhibition of Mycobacterium bovis BCG ATCC 35743 at dormant stage at 3 ug/ml measured after 12 days by nitrate reductase dye based two fold dilution method relative to control; conditions: BCG str. ATCC 35743, 288 h, read-out: GI; procedure, shortened: as §3
[11] = test system: Bacillus subtilis; assay: Antibacterial activity against Bacillus subtilis NCIM 2079 measured after 12 hrs; conditions: NCIM 2079, 12 h; procedure, shortened: as §1
[12] = test system: Mycobacterium tuberculosis; assay: Growth inhibition of Mycobacterium tuberculosis H37Ra ATCC 25177 at active stage measured after 8 days by XTT dye based two fold dilution method; conditions: H37Ra ATCC 25177, 192 h
Procedure, shortened: (§4)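 MTB H37Ra was grown in Dubos medium, then exposed in Mycobacterium pheli minimal medium (pH 6.6) to compounds dissolved in DMSO. The assay ended on day 8 (active) or day 12 (dormant). Viable cells were measured by XTT reduction menadione assay at 470 nm, blank-corrected, relative to vehicle control. Triplicates were expressed as mean ± SD. MIC came from dose-response curves.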

[13] = Antifungal activity against Cryptococcus neoformans NCIM 576 by standard agar method; procedure, shortened: as §2
[14] = test system: Pseudomonas fluorescens; assay: Antibacterial activity against Pseudomonas fluorescens NCIM 2036 measured after 8 hrs; conditions: NCIM 2036, 8 h; procedure, shortened: as §1
[15] = test system: Mycobacterium tuberculosis; assay: Growth inhibition of Mycobacterium tuberculosis H37Ra ATCC 25177 at dormant stage measured after 12 days by XTT dye based two fold dilution method; conditions: H37Ra ATCC 25177, 288 h; procedure, shortened: as §4
[16] = test system: Staphylococcus aureus; assay: Growth inhibition of Staphylococcus aureus NCIM 2010 at 3 ug/ml measured after 12 hrs relative to control; conditions: NCIM 2010, 12 h, read-out: GI; procedure, shortened: as §1
[17] = test system: Bacillus subtilis; assay: Growth inhibition of Bacillus subtilis NCIM 2079 at 10 ug/ml measured after 12 hrs relative to control; conditions: NCIM 2079, 12 h, read-out: GI; procedure, shortened: as §1
[18] = test system: Mycobacterium tuberculosis; assay: Growth inhibition of Mycobacterium bovis BCG ATCC 35743 at dormant stage at 10 ug/ml measured after 12 days by nitrate reductase dye based two fold dilution method relative to control; conditions: BCG str. ATCC 35743, 288 h, read-out: GI; procedure, shortened: as §3
[19] = test system: Escherichia coli; assay: Antibacterial activity against Escherichia coli NCIM 2688 measured after 8 hrs; conditions: NCIM 2688, 8 h; procedure, shortened: as §1
[20] = test system: Pseudomonas fluorescens; assay: Growth inhibition of Pseudomonas fluorescens NCIM 2036 at 3 ug/ml measured after 8 hrs relative to control; conditions: NCIM 2036, 8 h, read-out: GI; procedure, shortened: as §1
[21] = test system: Mycobacterium tuberculosis; assay: Growth inhibition of Mycobacterium bovis BCG ATCC 35743 at dormant stage measured after 12 days by nitrate reductase dye based two fold dilution method; conditions: BCG str. ATCC 35743, 288 h; procedure, shortened: as §3
[22] = test system: Staphylococcus aureus; assay: Growth inhibition of Staphylococcus aureus NCIM 2010 at 10 ug/ml measured after 12 hrs relative to control; conditions: NCIM 2010, 12 h, read-out: GI; procedure, shortened: as §1
[23] = test system: Aspergillus flavus; assay: Antifungal activity against Aspergillus flavus NCIM 539 by standard agar method; procedure, shortened: as §2
[24] = test system: Escherichia coli; assay: Growth inhibition of Escherichia coli NCIM 2688 at 3 ug/ml measured after 8 hrs relative to control; conditions: NCIM 2688, 8 h, read-out: GI; procedure, shortened: as §1
[25] = test system: Bacillus subtilis; assay: Growth inhibition of Bacillus subtilis NCIM 2079 at 30 ug/ml measured after 12 hrs relative to control; conditions: NCIM 2079, 12 h, read-out: GI; procedure, shortened: as §1
[26] = Antifungal activity against Fusarium oxysporum NCIM 1332 by standard agar method; procedure, shortened: as §2
[27] = test system: Aspergillus niger; assay: Antifungal activity against Aspergillus niger NCIM 1196 by standard agar method; procedure, shortened: as §2
[28] = test system: Mycobacterium tuberculosis; assay: Growth inhibition of Mycobacterium bovis BCG ATCC 35743 at dormant stage at 30 ug/ml measured after 12 days by nitrate reductase dye based two fold dilution method relative to control; conditions: BCG str. ATCC 35743, 288 h, read-out: GI; procedure, shortened: as §3

Row | Structure (SMILES) | inhibition of growth at 30 µg/mL [1] [%] | inhibition of growth at 30 µg/mL [2] [%] | inhibition of growth at 10 µg/mL [3] [%] | MIC [4] [µg/mL] | inhibition of growth at 30 µg/mL [5] [%] | inhibition of growth at 10 µg/mL [6] [%] | IC50 [7] [µg/mL] | IC90 [7] [µg/mL] | inhibition of growth at 3 µg/mL [8] [%] | MIC [9] [µg/mL] | inhibition of growth at 3 µg/mL [10] [%] | MIC [11] [µg/mL] | IC50 [12] [µg/mL] | IC90 [12] [µg/mL] | MIC [13] [µg/mL] | MIC [14] [µg/mL] | IC50 [15] [µg/mL] | IC90 [15] [µg/mL] | MIC [26] [µg/mL] | MIC [27] [µg/mL] | further results
1 | COc1ccc2nc(Cl)c(/C=C3\SC(=S)N(CCC(=O)O)C3=O)cc2c1 | 13.5 | -16.1 | -17 | 125 (≈ 306 µM) | -27.3 | 14.4 | > 30 | > 30 | -6.61 | > 30 | 25.4 | > 30 | > 30 | > 30 | 150 (≈ 367 µM) | > 30 | > 30 | > 30 | 175 (≈ 428 µM) | 175 (≈ 428 µM) | inhibition of growth at 3 µg/mL [16]: -2.06%; inhibition of growth at 10 µg/mL [17]: -1.08%; inhibition of growth at 10 µg/mL [18]: 27.2%; MIC [19]: > 30 µg/mL; inhibition of growth at 3 µg/mL [20]: -4.49%; IC50 [21]: > 30 µg/mL; IC90 [21]: > 30 µg/mL; inhibition of growth at 10 µg/mL [22]: -21.7%; MIC [23]: 100 µg/mL (≈ 245 µM); inhibition of growth at 3 µg/mL [24]: 20.7%; inhibition of growth at 30 µg/mL [25]: -3.99%; inhibition of growth at 30 µg/mL [28]: 27.2%
2 | Cc1ccc2nc(Cl)c(/C=C3\SC(=S)N(CC(=O)O)C3=O)cc2c1 | -6.72 | -5.17 | -7.54 | 125 (≈ 330 µM) | 13.2 | 0.409 | > 30 | > 30 | -24.1 | > 30 | 14.9 | > 30 | > 30 | > 30 | 125 (≈ 330 µM) | > 30 | > 30 | > 30 | 150 (≈ 396 µM) | 175 (≈ 462 µM) | inhibition of growth at 3 µg/mL [16]: 0.77%; inhibition of growth at 10 µg/mL [17]: -6.38%; inhibition of growth at 10 µg/mL [18]: 13.5%; MIC [19]: > 30 µg/mL; inhibition of growth at 3 µg/mL [20]: -67.2%; IC50 [21]: > 30 µg/mL; IC90 [21]: > 30 µg/mL; inhibition of growth at 10 µg/mL [22]: -6.18%; MIC [23]: 150 µg/mL (≈ 396 µM); inhibition of growth at 3 µg/mL [24]: -1.08%; inhibition of growth at 30 µg/mL [25]: 1.48%; inhibition of growth at 30 µg/mL [28]: -0.24%
3 | Clc1ccc(COC(Cn2ccnc2)c2ccc(Cl)cc2Cl)c(Cl)c1 (configuration not stated) [MICONAZOLE] | – | – | – | 25 (≈ 60.1 µM) | – | – | – | – | – | – | – | – | – | – | 25 (≈ 60.1 µM) | – | – | – | 25 (≈ 60.1 µM) | 25 (≈ 60.1 µM) | MIC [23]: 12.5 µg/mL (≈ 30 µM)
4 | Cc1cccc2cc(/C=C3\SC(=S)N(CCC(=O)O)C3=O)c(Cl)nc12 | 10.5 | -12.1 | -2.3 | 50 (≈ 127 µM) | 16 | 4.27 | > 30 | > 30 | -3.04 | > 30 | 17.2 | > 30 | > 30 | > 30 | 100 (≈ 255 µM) | > 30 | > 30 | > 30 | 100 (≈ 255 µM) | 75 (≈ 191 µM) | inhibition of growth at 3 µg/mL [16]: -4.02%; inhibition of growth at 10 µg/mL [17]: -5.28%; inhibition of growth at 10 µg/mL [18]: 27.9%; MIC [19]: > 30 µg/mL; inhibition of growth at 3 µg/mL [20]: 4.57%; IC50 [21]: > 30 µg/mL; IC90 [21]: > 30 µg/mL; inhibition of growth at 10 µg/mL [22]: -19.7%; MIC [23]: 150 µg/mL (≈ 382 µM); inhibition of growth at 3 µg/mL [24]: 8.12%; inhibition of growth at 30 µg/mL [25]: -5.57%; inhibition of growth at 30 µg/mL [28]: 24.8%
5 | O=C(O)CN1C(=O)/C(=C/c2cc3ccccc3nc2Cl)SC1=S | -12.1 | -7.84 | -75.5 | 125 (≈ 343 µM) | 13.8 | -8.37 | > 30 | > 30 | -12 | > 30 | 23.5 | > 30 | > 30 | > 30 | 100 (≈ 274 µM) | > 30 | > 30 | > 30 | 125 (≈ 343 µM) | 100 (≈ 274 µM) | inhibition of growth at 3 µg/mL [16]: -17.2%; inhibition of growth at 10 µg/mL [17]: -24.5%; inhibition of growth at 10 µg/mL [18]: 32.9%; MIC [19]: > 30 µg/mL; inhibition of growth at 3 µg/mL [20]: -16.1%; IC50 [21]: > 30 µg/mL; IC90 [21]: > 30 µg/mL; inhibition of growth at 10 µg/mL [22]: -8.62%; inhibition of growth at 3 µg/mL [24]: -10.4%; inhibition of growth at 30 µg/mL [25]: -22.6%; inhibition of growth at 30 µg/mL [28]: 34.2%
